The source of these data is ChEMBL document CHEMBL1125720, “Long-acting dihydropyridine calcium antagonists. 6. Structure-activity relationships around 4-(2,3-dichlorophenyl)-3-(ethoxycarbonyl)-2-[(2-hydroxyethoxy)methyl]-5 -(methoxycarbonyl)-6-methyl-1,4-dihydropyridine” (J Med Chem, 1991).

The term IC50 denotes the concentration needed to halve the response being measured. A low value points to greater potency in that assay. Broadly, the clearance is a measure of how efficiently the substance is removed, as volume per time. The half-life is the time in which the quantity being followed falls by half. Read a high half-life as slow decline.

Each structure is given as a SMILES string.

The nature of data set [1]: Selectivity index calculated as the ratio of Calcium pIC50 to that of negative inotropy IC25. The class given is functional.
For data set [2], the species on record is Rattus norvegicus. The data set is described as follows: Evaluated for the negative logarithm of the molar concentration required to block [Ca2+] induced contraction of K+ depolarized rat aorta by 50%. The format is functional. A digest of the protocol: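 Rat aorta depolarized with potassium, then contracted by adding calcium. Read-out is the molar concentration that inhibits the calcium-induced contraction by 50%, reported as pIC50.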

The species entered for data set [3] is Cavia porcellus. The data set is described as follows: Evaluated for the negative ionotropy logarithm of the molar concentration required to depress contraction in the Langendorff-perfused guinea pig heart by 25%. The class given is functional. A digest of the protocol: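 Negative inotropy measured in vitro in a Langendorff-perfused guinea pig heart. Read-out is the molar concentration that depresses contraction by 25%, reported as pIC25.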

Data set [4] in a line: Compound was evaluated for the plasma clearance to investigate its pharmacokinetic profile in dogs after intravenous administration. The class given is ADME, organism-based, Canis lupus familiaris. The following applies: dog.
Data set [5] in a line: Compound was evaluated for the volume of distribution to investigate its pharmacokinetic profile in dogs after intravenous administration. The following applies: dog, in vivo, read-out: Volume of distribution. The format is ADME, organism-based, Canis lupus familiaris.
Data set [6] is described as follows: Compound was evaluated for the plasma half-life to investigate its pharmacokinetic profile in dogs after intravenous administration. The class given is ADME, organism-based, Canis lupus familiaris. As to conditions: dog.

Turning to `CCCOCC1=C(C(=O)OCC)C(c2cccc(Cl)c2Cl)/C(=C(\O)OC)C(C)=N1` (configuration not stated), in data set [1], the Selectivity index is 20. The compound further had a half-maximal inhibitory concentration (IC50) in data set [2] of 31.6 nM. In addition, the pIC25 in data set [3] came to 6.2.

`CCO/C(O)=C1\C(COCCO)=NC(C)=C(C(=O)OC)C1c1cccc(Cl)c1Cl` (configuration not stated): the Selectivity index in data set [1] was 10. The compound further gave a clearance in data set [4] of 9.6 mL/min/kg. Also, the Vd in data set [5] came to 6 L/kg. In data set [6], this compound gave a half-life of 7.3 h. The IC50 in data set [2] is 3.98 nM. In data set [3], the pIC25 turned out to be 7.4.

For `CCO/C(O)=C1\C(COCC(C)(O)Cc2ccccn2)=NC(C)=C(C(=O)OC)C1c1cccc(Cl)c1Cl` (configuration not stated), the Selectivity index in data set [1] was 2. Half-maximal inhibition in data set [2] (IC50) was put at 63.1 nM. The same compound yielded a pIC25 in data set [3] of 7.5.

As for `CCO/C(O)=C1\C(COCC(C)(O)CN)=NC(C)=C(C(=O)OC)C1c1cccc(Cl)c1Cl` (configuration not stated), the Selectivity index in data set [1] was 2. In addition, in data set [2], the IC50 was 158 nM. In data set [3], this compound showed a pIC25 of 6.5.

In the case of `CCO/C(O)=C1\C(COCC(C)(O)CSc2ncccn2)=NC(C)=C(C(=O)OC)C1c1cccc(Cl)c1Cl` (configuration not stated), the Selectivity index in data set [1] was 1.6. Moreover, the IC50 in data set [2] was 25.1 nM. Further, the pIC25 in data set [3] was determined as 7.4.

With `CCO/C(O)=C1\C(COCC(O)CO)=NC(C)=C(C(=O)OC)C1c1cccc(Cl)c1Cl` (configuration not stated), the Selectivity index in data set [1] is 8. This compound had an IC50 in data set [2] of 15.8 nM. The pIC25 in data set [3] amounted to 6.9.

In the case of `CCO/C(O)=C1\C(COCC(C)(O)Cn2cncn2)=NC(C)=C(C(=O)OC)C1c1cccc(Cl)c1Cl` (configuration not stated), the Selectivity index in data set [1] is 3. The compound further had an IC50 in data set [2] of 20 nM. This compound displayed a pIC25 in data set [3] of 7.2.

On to `CCO/C(O)=C1\C(COCC(C)(O)CNc2ncccn2)=NC(C)=C(C(=O)OC)C1c1cccc(Cl)c1Cl` (configuration not stated), for which, in data set [1], the Selectivity index is 2. Also, half-maximal inhibition in data set [2] (IC50) was put at 39.8 nM. In addition, the pIC25 in data set [3] is listed as 7.1.

In the case of `CCO/C(O)=C1\C(COCC(C)O)=NC(C)=C(C(=O)OC)C1c1cccc(Cl)c1Cl` (configuration not stated), the Selectivity index in data set [1] was 3. In addition, the half-maximal inhibitory concentration (IC50) in data set [2] was 15.8 nM. The pIC25 in data set [3] is reported as 7.3.

As to `CCO/C(O)=C1\C(COCC(C)(O)c2ccco2)=NC(C)=C(C(=O)OC)C1c1cccc(Cl)c1Cl` (configuration not stated), the Selectivity index in data set [1] was 16. Besides, the IC50 in data set [2] was 15.8 nM. Besides, the pIC25 in data set [3] is 6.6.

For `COC(=O)C1=C(C)NC(C)=C(C(=O)OC)C1c1ccccc1[N+](=O)[O-]` [NIFEDIPINE], the Selectivity index in data set [1] is 8. The same compound had a pIC25 in data set [3] of 7.5.

`CCO/C(O)=C1\C(COCC(C)(O)CO)=NC(C)=C(C(=O)OC)C1c1cccc(Cl)c1Cl` (configuration not stated): in data set [1], the Selectivity index was 4. In data set [2], the IC50 was 25.1 nM. The compound further had a pIC25 in data set [3] of 7.

As for `CCO/C(O)=C1\C(COCCOC)=NC(C)=C(C(=O)OC)C1c1cccc(Cl)c1Cl` (configuration not stated), the Selectivity index in data set [1] was 30. Besides, the IC50 in data set [2] was 31.6 nM. In data set [3], the pIC25 is on record as 6.

Regarding `CCO/C(O)=C1\C(COCC(C)(C)O)=NC(C)=C(C(=O)OC)C1c1cccc(Cl)c1Cl` (configuration not stated), the Selectivity index in data set [1] was 10. In data set [2], this compound showed a half-inhibitory concentration (IC50) of 6.31 nM. The pIC25 in data set [3] worked out at 7.2.

For `CCO/C(O)=C1\C(COCC(C)(O)Cn2ccnc2)=NC(C)=C(C(=O)OC)C1c1cccc(Cl)c1Cl` (configuration not stated), the Selectivity index in data set [1] was 1.6. Also, in data set [2], the IC50 is 39.8 nM. In data set [3], this compound returned a pIC25 of 7.2.
